Screens as filed in PubChem BioAssay.
A selection: hits, their analogues and other compounds. The true share with any hit is near 5.8%.
T cruzi growth-1: inhibitors of T. cruzi proliferation. inhibition, % at 8.34 µM. hit rate 5.9% among 77,000. T. cruzi beta-gal in NIH3T3, GalScreen luminescence, 90 h;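 active = mean inhibition above about 93%, with at least 55% of replicates each passing it, limit read from the data, passing the limit was not always enough; inconclusive = only one of those two conditions holds; inactive = neither condition holds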
KDM4C inh: blocks human GASC-1 (KDM4C) demethylase activity; Q9H3R0; GST-KDM4C 2-372, H3K9me3 peptide, LANCE TR-FRET; inhibition, % at 12.5 µM; hit rate 0.15% among 96,000; AID 720574;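 active = mean replicate inhibition above about 25%, with at least 55% of replicates also reaching it, limit read from the data, passing the limit was not always enough; inconclusive = only one of those two conditions met; inactive = neither condition met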
Target sequence (Q9H3R0 2-372 limits assumed): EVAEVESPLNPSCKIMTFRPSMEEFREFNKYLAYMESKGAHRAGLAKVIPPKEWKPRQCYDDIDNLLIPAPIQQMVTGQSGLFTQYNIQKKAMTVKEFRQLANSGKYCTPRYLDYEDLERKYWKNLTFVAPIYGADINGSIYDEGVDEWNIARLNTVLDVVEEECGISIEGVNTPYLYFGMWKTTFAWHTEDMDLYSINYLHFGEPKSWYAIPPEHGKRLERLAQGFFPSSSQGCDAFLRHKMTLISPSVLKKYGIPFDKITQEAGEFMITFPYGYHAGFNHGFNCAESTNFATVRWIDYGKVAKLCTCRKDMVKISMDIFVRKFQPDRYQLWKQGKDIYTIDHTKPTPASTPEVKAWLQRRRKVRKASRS
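System – N-terminal GST-fused human GASC-1 (KDM4C) fragment, residues 2-372 · Input – enzyme final amount 10 nM · Technique – LANCE TR-FRET, Eu antibody, ULight-streptavidin, EDTA, ex 340 nm, em 618/671 nm · Medium – HEPES buffer, pH 7.5, plus ascorbate · Incubation – enzyme reaction 30 min, then detection 60 min, both room temperature · Reagent – H3K9me3 peptide with Fe(II)/2OG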
Pf Dd2 inh: blocks growth of Plasmodium falciparum Dd2 parasites. P. falciparum Dd2 growth, SYBR Green, 72 h; stronger effect = lower value. activity change, % at 10 µM. hit rate 2.3% among 94,000. AID 1159554; in the data active = activity change below about -80%; inconclusive = no clear call, values can overlap the other calls
IDH1 R132H inh: blocks human IDH1 R132H reductase activity; diaphorase/resazurin fluorescence, 60 min; inhibition, % at 10 µM; hit rate 0.18% among 70,000; in the data active = inhibition above about 34%; inconclusive = no clear call, values can overlap the other calls; inactive = below about 11%;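 note: 0% = DMSO and 100% = no enzyme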
Target sequence (O75874 whole entry R132H): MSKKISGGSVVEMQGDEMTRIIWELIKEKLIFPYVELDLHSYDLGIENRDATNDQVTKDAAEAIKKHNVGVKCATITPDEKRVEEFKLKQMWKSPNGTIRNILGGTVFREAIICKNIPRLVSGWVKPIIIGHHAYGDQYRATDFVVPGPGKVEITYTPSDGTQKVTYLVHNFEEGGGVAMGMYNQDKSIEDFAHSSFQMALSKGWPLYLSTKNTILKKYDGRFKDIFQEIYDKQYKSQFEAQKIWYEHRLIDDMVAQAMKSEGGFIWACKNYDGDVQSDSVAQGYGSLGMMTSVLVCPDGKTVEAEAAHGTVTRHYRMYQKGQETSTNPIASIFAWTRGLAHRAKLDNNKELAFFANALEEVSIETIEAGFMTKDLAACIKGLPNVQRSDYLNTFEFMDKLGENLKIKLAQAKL
T cruzi growth-2: inhibitors of T. cruzi proliferation; hit rate 72% among 5,600; T. cruzi beta-gal in NIH3T3, GalScreen luminescence, 90 h; shares compounds with T cruzi growth-1; inhibition, % at 8.35 µM;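 active = mean replicate inhibition above about 95% and at least 55% of replicates individually reaching it, limit read from the data; inconclusive = only one of the two criteria is met; inactive = neither criterion is met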
T cruzi growth-3: blocks T. cruzi growth in NIH3T3 host cells | shares compounds with T cruzi growth-1 | T. cruzi beta-gal in NIH3T3, GalScreen luminescence, 90 h | inhibition, % at 2.09 µM | hit rate 21% among 5,600;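 active = mean inhibition above about 95%, with at least 55% of replicates also reaching it, limit read from the data; inconclusive = meets just one of the two conditions; inactive = meets neither condition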;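 note: plate controls were neutral control median for no effect and positive control median for full effect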
3T3 cytotox: cytotoxicity in mouse NIH/3T3 fibroblasts | hit rate 14% among 5,600 | NIH/3T3 viability, CellTiter-Glo ATP luminescence, 90 h | shares compounds with T cruzi growth-1 | cytotoxicity (signal decrease), % at 8.35 µM | AID 651742;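 active = mean signal decrease across replicates above about 35% based on untreated-well scatter, with enough replicates individually passing, limit read from the data; inconclusive = no rule stated though some were filed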;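 note: 0% = median of neutral control wells and 100% = median of positive control wells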
3T3 cytotox 2: cytotoxicity in mouse NIH/3T3 fibroblasts. shares compounds with T cruzi growth-1. NIH/3T3 viability, CellTiter-Glo ATP luminescence, 90 h. inhibition, % at 24.9 µM. hit rate 56% among 5,600. AID 651744;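 active = mean loss of cell viability signal at or above a set limit, and enough replicates individually reaching it; inconclusive = meets only the mean limit or only the replicate share; inactive = meets neither condition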;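 note: 0% = median of neutral control wells and 100% = median of positive control wells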
* = called active by the depositor; u = inconclusive; x = no result shown; ! = not active in a repeat.

SMILES | T cruzi growth-1 | KDM4C inh | Pf Dd2 inh | IDH1 R132H inh | T cruzi growth-2 | T cruzi growth-3 | 3T3 cytotox | 3T3 cytotox 2
C[C@@H]1CCCCO[C@@H](CN(C)C(=O)c2ccccc2)[C@H](C)CN([C@H](C)CO)C(=O)c2cc(NS(=O)(=O)c3ccc(Cl)cc3)ccc2O1 | 98* | -2 | -30 | x | 111* | 32 | 21 | -2
N#C[C@H]1[C@@H](c2ccc(C3=CCCC3)cc2)[C@@H](CO)N1C(=O)NC1CCCCC1 | x | 0 | -27 | x | x | x | x | x
C[C@@H]1CN([C@H](C)CO)S(=O)(=O)c2ccc(C#CC3CCCC3)cc2O[C@H]1CN(C)S(C)(=O)=O | 43 | -1 | -10 | -6 | x | x | x | x
C[C@H](CO)N1C[C@H](C)[C@@H](CN(C)CC2CCCCC2)Oc2ccc(NC(=O)Nc3ccc4c(c3)OCO4)cc2CC1=O | 16 | 0 | -41 | x | x | x | x | x
COc1ccc(NC(=O)Nc2ccc3c(c2)C(=O)N([C@H](C)CO)C[C@@H](C)[C@H](CN(C)S(=O)(=O)c2ccc(Cl)cc2)OCCCC[C@@H](C)O3)cc1 | 115* | 0 | -77 | 1 | 105* | 101* | -5 | 18
C[C@H]1CCCCO[C@@H](CN(C)C(=O)Nc2ccc(C(F)(F)F)cc2)[C@@H](C)CN([C@@H](C)CO)C(=O)c2cc(NC(=O)Nc3ccc4c(c3)OCO4)ccc2O1 | 121* | -2 | -8 | x | 105* | 109* | -5 | 4
O=C(CCCCCCC(=O)Nc1ccccc1O)N/N=C/c1ccc(OCc2ccccc2)cc1O | x | x | x | 0 | x | x | x | x
CNC[C@@H]1Oc2ncc(C#Cc3cccc(OC)c3)cc2C(=O)N([C@H](C)CO)C[C@@H]1C | 35 | -2 | -21 | -1 | x | x | x | x
O=C(Nc1cccc(F)c1)N[C@H]1CC[C@@H](CCNS(=O)(=O)c2cccc(Cl)c2)O[C@H]1CO | 70 | -3 | -26 | 0 | x | x | x | x
COc1ccc(C#Cc2cnc3c(c2)C(=O)N([C@H](C)CO)C[C@H](C)[C@H](CN(C)S(=O)(=O)c2ccccc2)O3)cc1OC | 30 | -1 | -76 | 0 | x | x | x | x
C[C@H](CO)N1C[C@H](C)[C@@H](CN(C)C(=O)C2CCCCC2)OCCCC[C@H](C)Oc2ccc(NS(=O)(=O)c3ccc(Cl)cc3)cc2C1=O | 67 | 0 | 25 | x | x | x | x | x
C[C@H]1CN([C@@H](C)CO)C(=O)c2cc(NC(=O)Nc3ccc(F)cc3)ccc2O[C@H]1CN(C)Cc1ccc(-c2ccccc2)cc1 | 98* | -2 | -5 | 0 | 102* | 103* | 32 | 103*
COc1ccccc1-c1ccc2c(c1)O[C@H](CN(C)S(=O)(=O)c1ccc(F)cc1)[C@@H](C)CN([C@@H](C)CO)S2(=O)=O | 103* | 0 | -68 | 0 | 101* | 59 | 24 | 48*
C[C@H](CO)N1C[C@H](C)[C@H](CN(C)Cc2ccc(Cl)c(Cl)c2)OCCCC[C@H](C)Oc2ccc(NC(=O)Nc3ccc(F)cc3)cc2C1=O | 100* | -2 | -12 | 0 | 83 | 108* | 14 | 55*
Cc1cc(Br)ccc1NC(=O)Cn1nc(C)c([N+](=O)[O-])c1C | x | x | x | 1 | x | x | x | x
C[C@@H]1CN([C@@H](C)CO)C(=O)c2cccc(NC(=O)c3ccncc3)c2O[C@H]1CN(C)Cc1ccc(-c2ccccc2)cc1 | 105* | 3 | -28 | x | 83 | 82 | 31 | 55*
CCOc1ccc(NC(=O)Cn2nc([N+](=O)[O-])cc2C)cc1 | x | x | x | 0 | x | x | x | x
Cc1ccc(S(=O)(=O)N(C)C[C@H]2Oc3c(cccc3N(C)C)C(=O)N([C@H](C)CO)C[C@H]2C)cc1 | -21 | 0 | 13 | 0 | x | x | x | x
COc1ccc(S(=O)(=O)N(C)C[C@@H]2OCCCC[C@H](C)Oc3ccc(NC(=O)Nc4ccccc4)cc3C(=O)N([C@@H](C)CO)C[C@@H]2C)cc1 | u | -1 | -86* | 0 | 105* | 72 | 7 | 25
Cc1ccc(S(=O)(=O)Nc2ccc3c(c2)C(=O)N([C@@H](C)CO)C[C@H](C)[C@H](CN(C)S(=O)(=O)c2ccc(C)cc2)OCCCC[C@H](C)O3)cc1 | 104* | 6 | -68 | x | 105* | 84 | -12 | -8
Nc1cccc(S(=O)(=O)NCc2ccco2)c1 | x | x | x | 0 | x | x | x | x
O=C(c1cccc(F)c1)N1CCCCN2[C@H](CO)[C@@H](c3ccc(-c4ccncc4)cc3)[C@H]2C1 | 67 | 1 | 17 | x | x | x | x | x
OC[C@@H]1Nc2ccc(-c3ccc(F)cc3)cc2[C@H]2[C@@H]1CCN2Cc1ccc(F)cc1 | 44 | 0 | -68 | x | x | x | x | x
CCCC#Cc1cnc2c(c1)C(=O)N([C@H](C)CO)C[C@@H](C)[C@H](CN(C)Cc1cccnc1)O2 | 7 | 0 | -28 | 0 | x | x | x | x
COc1ccccc1NC(=O)N1CCCCN2[C@@H](CO)[C@@H](c3ccc(C#CC4CCCC4)cc3)[C@@H]2C1 | -3 | -1 | -64 | x | x | x | x | x
SMILES | T cruzi growth-1 | KDM4C inh | Pf Dd2 inh | IDH1 R132H inh | T cruzi growth-2 | T cruzi growth-3 | 3T3 cytotox | 3T3 cytotox 2
C/C=C/c1ccc2c(c1)O[C@@H](CN(C)C(=O)Nc1cccc(F)c1)[C@H](C)CN([C@@H](C)CO)S2(=O)=O | 97* | 2 | 1 | 0 | 84 | 35 | 19 | 63*
C[C@@H]1CN([C@H](C)CO)C(=O)c2cccc(NC(=O)CCCCCC(=O)Nc3ccccc3N)c2O[C@H]1CN(C)S(=O)(=O)c1cccs1 | x | 0 | -48 | 0 | x | x | x | x
COc1ccc(-c2ccc([C@H]3[C@H](CO)N4CCCCN(C(=O)NC(C)C)C[C@@H]34)cc2)cc1 | 105* | 1 | -4 | x | 113* | 38 | 13 | 25*
O=C(Cn1c(S(=O)(=O)Cc2ccccc2)nc2ccccc21)N1CCOCC1 | x | x | x | 0 | x | x | x | x
c1cc(-c2ccc(C3[C@@H]4CN(Cc5nccs5)C[C@H]3N4)cc2)ccn1 (some centres undefined) | x | 0 | -74 | x | x | x | x | x
COc1ccc(S(=O)(=O)Nc2ccc3c(c2)C(=O)N([C@@H](C)CO)C[C@H](C)[C@@H](CN(C)S(=O)(=O)c2cccs2)OCCCC[C@@H](C)O3)cc1 | 109* | 0 | -74 | 0 | 103* | 60 | -7 | 6
COc1ccc(C#Cc2ccc([C@@H]3[C@H](CO)N4CCCCN(C(=O)Nc5ccccc5)C[C@@H]34)cc2)cc1 | 78 | -3 | -73 | x | x | x | x | x
CC(C)CC#Cc1ccc2c(c1)O[C@H](CN(C)Cc1ccccn1)[C@@H](C)CN([C@H](C)CO)S2(=O)=O | 124* | 2 | -57 | -1 | 106* | 94 | 22 | 106*
C[C@H]1CN([C@@H](C)CO)C(=O)Cc2cc(NC(=O)Nc3cccc4ccccc34)ccc2O[C@@H]1CN(C)Cc1ccc(-c2ccccc2)cc1 | 102* | 1 | -34 | 0 | 109* | 107* | 1 | 3
C[C@H](CO)N1C[C@H](C)[C@@H](CN(C)C(=O)Nc2ccc(C(F)(F)F)cc2)OCCCC[C@H](C)Oc2ccc(NC(=O)c3ccccc3)cc2C1=O | 101* | -1 | -51 | x | 110* | 113* | 36* | 52*
CC(C)C#Cc1ccc([C@H]2[C@H](CO)N3CCCCN(S(=O)(=O)Cc4ccccc4)C[C@@H]23)cc1 | 109* | 0 | -17 | x | 106* | 66 | 20 | 104*
